Laboratory results from ChEMBL document CHEMBL4130549, “Synthesis and bioactivities study of new antibacterial peptide mimics: The dialkyl cationic amphiphiles” (Eur J Med Chem, 2018).
Activity calls are given as the source filed them. The calls are words filed in the database; no cut-off is given here.

Tests used:
[1] = system: Enterococcus faecalis; test: Antibacterial activity against Enterococcus faecalis after 16 to 20 hrs by broth microdilution method; format: functional
Procedure, shortened: (§1)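 Broth microdilution per CLSI in cation-adjusted Mueller-Hinton broth; 4-6 h cultures (~10⁸ CFU/mL) diluted to ~10⁶ CFU/mL and mixed 1:1 with twofold dilutions of water-dissolved compound (256 to 0.5 µg/mL). Incubated 16-20 h at 37 °C; MIC read visually. Each concentration run in duplicate, whole experiment repeated at least twice. MRSA, KPC and NDM-1 strains were clinical isolates.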

[2] = system: Klebsiella pneumoniae; test: Antibacterial activity against carbapenemase-producing Klebsiella pneumoniae isolate K9 after 16 to 20 hrs by broth microdilution method; format: functional; procedure, shortened: as §1
[3] = system: Klebsiella pneumoniae; test: Antibacterial activity against carbapenemase-producing Klebsiella pneumoniae isolate K1 after 16 to 20 hrs by broth microdilution method; format: functional; procedure, shortened: as §1
[4] = system: Staphylococcus aureus; test: Induction of cytoplasmic membrane depolarization in Staphylococcus aureus ATCC 29213 at 20 ug/ml measured every 2 mins for 12 mins by diSC35 staining based fluorescence assay; format: functional, organism-based
Procedure, shortened: (§2)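 Mid-log cells (4–6 h) pelleted, washed and resuspended (~10^8 CFU/mL) in PBS for S. aureus, or in 5 mM HEPES, 5 mM glucose and 100 mM KCl (1:1:1) for E. coli. Preloaded with diSC35 (10 µM, 50 µL), 30 min for S. aureus and 40 min plus EDTA (200 µM, 50 µL) for E. coli. Baseline read 8 min (ex 622/em 670 nm), then compound added to 20 µg/mL final and read every 2 min for 12 min. Water control.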

[5] = system: Staphylococcus aureus; test: Antibacterial activity against methicillin-resistant Staphylococcus aureus after 16 to 20 hrs by broth microdilution method; format: functional
Procedure, shortened: (§3)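 CLSI broth microdilution in cation-adjusted Mueller-Hinton broth. A 4-6 h culture was diluted to about 10⁶ CFU/mL and mixed 1:1 with twofold compound dilutions (256–0.5 µg/mL before mixing) prepared from aqueous stocks. Plates were incubated at 37 °C for 16-20 h. Each concentration was tested in duplicate, and the experiment was repeated at least twice.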

[6] = system: Staphylococcus aureus; test: Antibacterial activity against methicillin-resistant Staphylococcus aureus isolate M7 after 16 to 20 hrs by broth microdilution method; format: functional; procedure, shortened: as §3
[7] = system: Staphylococcus aureus; test: Antibacterial activity against methicillin-resistant Staphylococcus aureus isolate M10 after 16 to 20 hrs by broth microdilution method; format: functional; procedure, shortened: as §3
[8] = system: Escherichia coli; test: Antibacterial activity against Escherichia coli ATCC 25922 after 16 to 20 hrs by broth microdilution method; format: functional; procedure, shortened: as §1
[9] = system: Escherichia coli; test: Induction of cytoplasmic membrane depolarization in Escherichia coli ATCC 25922 at 20 ug/ml measured every 2 mins for 12 mins by diSC35 staining based fluorescence assay; format: functional, organism-based; procedure, shortened: as §2
[10] = system: Escherichia coli; test: Induction of inner membrane permeabilization in Escherichia coli ATCC 25922 at 20 ug/ml measured every 2 mins for 12 mins by propidium iodide staining based fluorescence assay; format: functional, organism-based
Procedure, shortened: (§4)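 Mid-log cells (~10^8 CFU/mL) pre-incubated with propidium iodide (10 µM, 50 µL), 30 min for S. aureus and 40 min for E. coli. Fluorescence (ex 535/em 617 nm) read for 8 min, then compound added to 20 µg/mL final and monitored every 2 min for 12 min. Water-treated control.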

[11] = system: Staphylococcus aureus; test: Antibacterial activity against methicillin-resistant Staphylococcus aureus isolate M1 after 16 to 20 hrs by broth microdilution method; format: functional; procedure, shortened: as §3
[12] = system: Klebsiella pneumoniae; test: Antibacterial activity against carbapenemase-producing Klebsiella pneumoniae isolate K10 after 16 to 20 hrs by broth microdilution method; format: functional; procedure, shortened: as §1
[13] = system: Klebsiella pneumoniae; test: Antibacterial activity against carbapenemase-producing Klebsiella pneumoniae isolate K2 after 16 to 20 hrs by broth microdilution method; format: functional; procedure, shortened: as §1
[14] = system: Klebsiella pneumoniae; test: Antibacterial activity against carbapenemase-producing Klebsiella pneumoniae isolate K8 after 16 to 20 hrs by broth microdilution method; format: functional; procedure, shortened: as §1
[15] = system: Staphylococcus aureus; test: Antibacterial activity against methicillin-resistant Staphylococcus aureus isolate M2 after 16 to 20 hrs by broth microdilution method; format: functional; procedure, shortened: as §3
[16] = system: Staphylococcus aureus; test: Antibacterial activity against methicillin-resistant Staphylococcus aureus isolate M9 after 16 to 20 hrs by broth microdilution method; format: functional; procedure, shortened: as §3
[17] = system: Staphylococcus aureus; test: Antibacterial activity against methicillin-resistant Staphylococcus aureus isolate M4 after 16 to 20 hrs by broth microdilution method; format: functional; procedure, shortened: as §3
[18] = system: Enterobacteriaceae; test: Antibacterial activity against NDM-1-producing Enterobacteriaceae isolate N8 after 16 to 20 hrs by broth microdilution method; format: functional; procedure, shortened: as §1
[19] = system: Enterobacteriaceae; test: Antibacterial activity against NDM-1-producing Enterobacteriaceae isolate N4 after 16 to 20 hrs by broth microdilution method; format: functional; procedure, shortened: as §1
[20] = system: Enterobacteriaceae; test: Antibacterial activity against NDM-1-producing Enterobacteriaceae isolate N9 after 16 to 20 hrs by broth microdilution method; format: functional; procedure, shortened: as §1
[21] = system: Staphylococcus aureus; test: Antibacterial activity against methicillin-resistant Staphylococcus aureus isolate M8 after 16 to 20 hrs by broth microdilution method; format: functional; procedure, shortened: as §3
[22] = system: Enterobacteriaceae; test: Antibacterial activity against NDM-1-producing Enterobacteriaceae isolate N2 after 16 to 20 hrs by broth microdilution method; format: functional; procedure, shortened: as §1
[23] = system: Enterobacteriaceae; test: Antibacterial activity against NDM-1-producing Enterobacteriaceae isolate N3 after 16 to 20 hrs by broth microdilution method; format: functional; procedure, shortened: as §1
[24] = system: Enterobacteriaceae; test: Antibacterial activity against NDM-1-producing Enterobacteriaceae isolate N5 after 16 to 20 hrs by broth microdilution method; format: functional; procedure, shortened: as §1
[25] = system: Klebsiella pneumoniae; test: Antibacterial activity against carbapenemase-producing Klebsiella pneumoniae isolate K6 after 16 to 20 hrs by broth microdilution method; format: functional; procedure, shortened: as §1
[26] = system: Staphylococcus aureus; test: Antibacterial activity against methicillin-resistant Staphylococcus aureus isolate M3 after 16 to 20 hrs by broth microdilution method; format: functional; procedure, shortened: as §3
[27] = system: Staphylococcus aureus; test: Induction of inner membrane permeabilization in Staphylococcus aureus ATCC 29213 at 20 ug/ml measured every 2 mins for 12 mins by propidium iodide staining based fluorescence assay; format: functional, organism-based; procedure, shortened: as §4
[28] = system: Enterobacteriaceae; test: Antibacterial activity against NDM-1-producing Enterobacteriaceae isolate N7 after 16 to 20 hrs by broth microdilution method; format: functional; procedure, shortened: as §1
[29] = system: Enterobacteriaceae; test: Antibacterial activity against NDM-1-producing Enterobacteriaceae isolate N6 after 16 to 20 hrs by broth microdilution method; format: functional; procedure, shortened: as §1
[30] = system: Klebsiella pneumoniae; test: Antibacterial activity against carbapenemase-producing Klebsiella pneumoniae isolate K3 after 16 to 20 hrs by broth microdilution method; format: functional; procedure, shortened: as §1
[31] = system: Staphylococcus aureus; test: Antibacterial activity against methicillin-resistant Staphylococcus aureus isolate M6 after 16 to 20 hrs by broth microdilution method; format: functional; procedure, shortened: as §3
[32] = system: Klebsiella pneumoniae; test: Antibacterial activity against carbapenemase-producing Klebsiella pneumoniae isolate K7 after 16 to 20 hrs by broth microdilution method; format: functional; procedure, shortened: as §1
[33] = Hemolytic activity in sheep RBC after 1 hr; format: ADME, cell-based, Ovis aries, Erythrocyte; conditions: sheep red blood cells (erythrocytes)
Procedure, shortened: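 Sheep RBCs suspended at 5% in PBS; 150 µL added to 50 µL compound dilutions (5120 to 10 µg/mL series). Incubated 1 h at 37 °C, then centrifuged; supernatant absorbance read at 540 nm. Lysis (%) = (A−A0)/(Atotal−A0)×100, with untreated 5% RBC as A0 and 0.1% Triton X-100 as total.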

[34] = system: Escherichia coli; test: Induction of outer membrane permeabilization in Escherichia coli ATCC 25922 at 20 ug/ml measured every 2 mins for 12 mins by NPN staining based fluorescence assay; format: functional, organism-based
Procedure, shortened: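 Mid-log E. coli (~10^8 CFU/mL) in black plates pre-incubated about 40 min with NPN (10 µM, 50 µL). Baseline read 8 min (ex 350/em 420 nm), then compound added to 20 µg/mL final and fluorescence followed every 2 min for 12 min. Water-treated control.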

[35] = system: Enterobacteriaceae; test: Antibacterial activity against NDM-1-producing Enterobacteriaceae isolate N10 after 16 to 20 hrs by broth microdilution method; format: functional; procedure, shortened: as §1
[36] = system: Enterobacteriaceae; test: Antibacterial activity against NDM-1-producing Enterobacteriaceae isolate N1 after 16 to 20 hrs by broth microdilution method; format: functional; procedure, shortened: as §1
[37] = system: Staphylococcus aureus; test: Antibacterial activity against Staphylococcus aureus ATCC 29213 after 16 to 20 hrs by broth microdilution method; format: functional; procedure, shortened: as §3
[38] = system: Salmonella enterica; test: Antibacterial activity against Salmonella enterica after 16 to 20 hrs by broth microdilution method; format: functional; procedure, shortened: as §1
[39] = system: Klebsiella pneumoniae; test: Antibacterial activity against carbapenemase-producing Klebsiella pneumoniae isolate K4 after 16 to 20 hrs by broth microdilution method; format: functional; procedure, shortened: as §1
[40] = system: Klebsiella pneumoniae; test: Antibacterial activity against carbapenemase-producing Klebsiella pneumoniae isolate K5 after 16 to 20 hrs by broth microdilution method; format: functional; procedure, shortened: as §1
[41] = system: Klebsiella pneumoniae; test: Antibacterial activity against carbapenemase-producing Klebsiella pneumoniae after 16 to 20 hrs by broth microdilution method; format: functional; procedure, shortened: as §1
[42] = system: Staphylococcus aureus; test: Antibacterial activity against methicillin-resistant Staphylococcus aureus isolate M5 after 16 to 20 hrs by broth microdilution method; format: functional; procedure, shortened: as §3
[43] = system: Enterobacteriaceae; test: Antibacterial activity against NDM-1-producing Enterobacteriaceae after 16 to 20 hrs by broth microdilution method; format: functional; procedure, shortened: as §1

CCCCCCCCN(CCCCCCCC)C(=O)[C@@H](N)CO.Cl
MIC [1]: 2 µg/mL | MIC [2]: 32 µg/mL | MIC [3]: 32 µg/mL | Activity [4]: Active | MIC [5]: 2 µg/mL | MIC [6]: 2 µg/mL | MIC [7]: 2 µg/mL | MIC [8]: 8 µg/mL | Activity [9]: Active | Activity [10]: Active | MIC [11]: 4 µg/mL | MIC [12]: 32 µg/mL | MIC [13]: 32 µg/mL | MIC [14]: 32 µg/mL | MIC [15]: 4 µg/mL | MIC [16]: 4 µg/mL | MIC [17]: 4 µg/mL | MIC [18]: 32 µg/mL | MIC [19]: 16 µg/mL | MIC [20]: 32 µg/mL | MIC [21]: 4 µg/mL | MIC [22]: 32 µg/mL | MIC [23]: 16 µg/mL | MIC [24]: 16 µg/mL | MIC [25]: 32 µg/mL | MIC [26]: 4 µg/mL | Activity [27]: Active | MIC [28]: 32 µg/mL | MIC [29]: 16 µg/mL | MIC [30]: 32 µg/mL | MIC [31]: 4 µg/mL | MIC [32]: 32 µg/mL | HC50 at 1 h [33]: > 1000 µg/mL | Activity [34]: Active | MIC [35]: 32 µg/mL | MIC [36]: 32 µg/mL | MIC [37]: 4 µg/mL | MIC [38]: 8 µg/mL | MIC [39]: 32 µg/mL | MIC [40]: 32 µg/mL | MIC [41]: 32 µg/mL | MIC [42]: 4 µg/mL | MIC [43]: 16 µg/mL
